This excerpt belongs to a sample that is enriched for hits.
ABCG2 inh: ABCG2 efflux pump inhibitors, primary screen, multiplex with ABCB1, IgMXP3 cells, flow cytometry; JC-1 efflux; inhibition, % at 6.6 µM; actives 0.1% (n = 190,000); AID 1325, 2008;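 active = inhibition above 80%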
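Test system: IgMXP3 (ABCG2) plus far-red-tagged CCRF-Adr (ABCB1) cells. Reagent: JC-1 dye as substrate. Timing: 10 min exposure at 25 °C with rotation, no wash. Measured by: flow cytometric JC-1 green MFI at 530 nm. Read-out: percent efflux inhibition, scaled nicardipine 100% to DMSO 0%. Control set: nicardipine and DMSO wells.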
ABCB1 inh: ABCB1 efflux pump inhibitors, primary screen, cell-based, multiplex, flow cytometry, ABCG2 counter-screen. ATP-dependent translocase ABCB1 (Homo sapiens), P08183. actives 0.067% (n = 190,000). CCRF-Adr cells, JC-1 efflux. inhibition, % at 6.6 µM. AID 1326, 2008; in the data active = inhibition above about 40%;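 also: higher value means more JC-1 retained so stronger ABCB1 efflux block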
GSH fluor: compound fluorescence on glutathione beads, profiling panel, artefact control, biophysical, 488/530 nm, flow cytometry; GSH beads flow cytometry, compound fluorescence 488/530 nm; stronger effect = higher value; fluorescence (KMESF) at 10 µM; actives 0.25% (n = 190,000); AID 1776, 2009; in the data active = fluorescence above about 89;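 also: glutathione beads carrying GST-tagged Bcl family fusion proteins plus one bare bead set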
Avidin bead fluor: green autofluorescence of compounds with avidin beads – biophysical, 488/530 nm, flow cytometry, artefact control, profiling panel; compound fluorescence 488/530 nm; stronger effect = higher value; fluorescence (KMESF) at 10 µM; actives 0.38% (n = 220,000); in the data active = fluorescence above about 47
Lmaj promast: Leishmania major promastigote growth inhibition, primary screen. Leishmania major promastigotes, resazurin fluorescence viability. inhibition, % at 10 µM. actives 9% (n = 200,000);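 also: promastigotes grown with compound for 44 hours at 28 °C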
PKD1 inh: inhibitors of human PKD1 kinase, biochemical, fluorescence polarization | inhibition, % (concentration not given with the values) | actives 0.056% (n = 200,000) | Serine/threonine-protein kinase D1 (Homo sapiens), Q15139 | PKD1 kinase fluorescence polarization assay
Of the large screens only hits and unclear results are named; the others gave an inactive call. Rule as the data show it, unless noted: active = inhibition above about 50%; inactive = the rest.

Cc1cccc(-c2nnc3n2N=C(c2ccccc2)CS3)c1	none
O=C(N=Nc1c(O)n(Cc2ccccc2)c2ccccc12)c1ccc(O)cc1	Lmaj promast 90.7
Cc1ccsc1/C=N/Nc1nc2ccccc2[nH]1	none
Cc1cccc(NC(=S)N/N=C/C(C)c2ccccc2)c1C (stereo not given)	none
O=C(c1ccccc1Cl)N1CCNCC1	none
COC(=O)c1cc([N+](=O)[O-])c(-n2ccnc2)c([N+](=O)[O-])c1	none
CCOc1ccccc1-n1c(SCC(=O)N2CCCc3ccccc32)nnc1-c1cccnc1	Lmaj promast 53.2
COc1ccc(OCCCN2CCCCCC2)cc1	Lmaj promast 99.0
CC(C)(C)NC(=O)Cc1ccc(S(=O)(=O)N2CCCC2)s1	none
COCc1cc(C)nc(N/N=C/c2ccc(-c3cc(C(=O)O)ccc3Cl)o2)c1C#N	none
CCc1ccccc1NC(=O)CSc1nc2n[nH]c(C)c2c(=N)n1-c1ccc(OC)cc1	none
Nc1cc(N)c(OCC(F)(F)F)cc1OCC(F)(F)F	Lmaj promast 88
CSc1nc(-c2ccccc2)nn1S(=O)(=O)c1ccccc1	Avidin bead fluor 96
CSc1ccc(OC2CCCCC2NS(=O)(=O)c2ccc(Cl)cc2)cc1 (stereo not given)	Lmaj promast 96.0
CC(C)Cn1c(/C=N/Nc2nc3ccccc3[nH]2)nc2ccccc21	Lmaj promast 100
O=C(COC(=O)Cc1ccc(Cl)cc1Cl)NCCC1=CCCCC1	Lmaj promast 54 (no result: ABCB1 inh)
CCSc1nnc(NC(=O)[C@@H](NC(=O)c2cc(OC)cc(OC)c2)C(C)C)s1	none
COc1cc(CN2CCC(C(=O)N3CCN(c4ccccc4F)CC3)CC2)cc(OC)c1OC	Lmaj promast 83
COc1ccccc1CNC(=O)CCc1c(C)nc2cc(-c3ccccc3OC)nn2c1C	none (no result: ABCG2 inh, ABCB1 inh, GSH fluor, Lmaj promast, PKD1 inh)
Cc1cccc2nc(-c3cccc(NC(=O)c4ccc(Cl)cc4)c3)cn12	none
CN(/N=C/c1ccc(O)cc1O)c1nc(-c2ccccc2)cc(-c2ccccc2)n1	Lmaj promast 64
COc1ccc(NC(=S)Nc2cccnc2)c(OC)c1	none
CCOc1ccccc1-n1c(=O)c2ccccc2c2ccccc2c1=O	Lmaj promast 77 (no result: ABCB1 inh)
COC(=O)c1ccc(/C=N/OCC(=O)NCc2ccc(F)cc2)cc1	Avidin bead fluor 54
O=C1C(Cc2cccc([N+](=O)[O-])c2)SC(=Nc2ccccc2)N1c1ccccc1 (stereo not given)	none
Cc1ccc2[nH]c3c(N4CCN(Cc5ccc6c(c5)OCO6)CC4)ncnc3c2c1	Lmaj promast 62.1
C=CCn1c(O)c(N=NC(=S)Nc2ccc(OC)c(Cl)c2)c2ccccc21	Lmaj promast 97.5
CCOc1ccccc1NC(=O)C1CCN(S(=O)(=O)c2c(C)noc2C)CC1	Lmaj promast 97.5
CCN(CC)c1ccc(/C=N/NC(=O)CNC(=O)c2ccccn2)cc1	none
CN(C)c1nc(NC(C)(C)C)nc(NC(C)(C)C)n1	Lmaj promast 59.5
COc1ccc2cc(C(=O)C3CCCN(C(=O)c4ccnn4C)C3)ccc2c1 (stereo not given)	none (no result: ABCG2 inh, ABCB1 inh, GSH fluor, Lmaj promast, PKD1 inh)
O=C(O)c1ccc(N/N=C/C2=C(N3CCOCC3)C(=C\c3ccccc3)/CC2)cc1	none (no result: ABCG2 inh, ABCB1 inh, GSH fluor, Lmaj promast, PKD1 inh)
CCN(CC)CCOC(=O)c1ccc(NC(=O)/C=C/c2cccs2)cc1	Lmaj promast 69
Cn1c(=NC(=O)CCl)sc2ccccc21	Lmaj promast 84
OCCNc1nc(Nc2cccc(O)c2)nc2ccccc12	none (no result: ABCG2 inh, ABCB1 inh, GSH fluor, Lmaj promast, PKD1 inh)
O=C(CNc1cccc([N+](=O)[O-])c1)N/N=C/c1ccc([N+](=O)[O-])o1	Lmaj promast 100
CCC1CCCCN1C(=O)CSc1nnc(CNC(=O)COc2ccc(Cl)cc2)o1 (stereo not given)	none
Cc1cc(C)c2nc(NCCCNC(=S)NCCCN(C)C)c(C#N)cc2c1	Lmaj promast 101
COc1cccc(Nc2nc(NCCO)c3ccccc3n2)c1	Lmaj promast 101
CC(C)(C)C1CCc2c(sc3ncn(N)c(=N)c23)C1 (stereo not given)	none (no result: ABCG2 inh, ABCB1 inh, GSH fluor, Lmaj promast, PKD1 inh)
O=C(CNC(=O)c1ccccn1)N/N=C/c1ccc2c(c1)OCO2	Lmaj promast 63
Cc1sc(NC(=O)c2ccccc2)c(C(c2ccccn2)N2CCN(CCO)CC2)c1C (stereo not given)	none
C=CCn1c(SCc2ccc(C#N)cc2)nnc1-c1ccc(C)cc1	Lmaj promast 78
c1cnc2ccc(C(c3nnnn3C3CCCCC3)N3CCCCC3)cc2c1 (stereo not given)	none
CCOC(=O)C(C)(C)N(Cc1ccccc1C)S(=O)(=O)c1ccc(Cl)c([N+](=O)[O-])c1	Lmaj promast 100
O=C(N/N=C/c1cc(Br)ccc1O)C(=O)Nc1ccccc1OC(F)(F)C(F)F	Lmaj promast 99.2
Cc1ccc(SCc2cc(=O)[nH]c(Nc3nc(C)c4cccc(C)c4n3)n2)cc1	none
CCCc1nc2c(sc3nc4c(cc32)COC(C)(C)C4)c(=O)o1	none
Cc1ccc(-n2c(=O)c3c(n4cnnc24)-c2ccccc2CC32CCCCC2)cc1	Lmaj promast 95.8
Cc1ccc(NP(=O)(c2ccc(N(C)C)cc2NC(=O)c2cccs2)N2CCOCC2)cc1Cl (stereo not given)	Lmaj promast 58.4
CN1CCc2c(sc3c2C(=O)NC(c2cn(Cc4ccccc4)c4ccccc24)N3)C1 (stereo not given)	Lmaj promast 100
O=S(=O)(NC1c2cccc3cccc(c23)C1N1CCNCC1)c1ccc(Cl)cc1 (stereo not given)	Lmaj promast 99.7
COc1ccc(C(=O)/C(=C/O)N=Nc2ccc(F)cc2)cc1	Lmaj promast 61.5
COC(=O)c1cccc(NC(=O)CSc2nnc(C)n2Cc2ccccc2)c1	none
Cc1cc(OCCn2ccnc2)ccc1C(C)C	Lmaj promast 97
CCC(c1nnnn1Cc1ccc2c(c1)OCO2)N1CCN(c2ccc(OC)cc2)CC1 (stereo not given)	Lmaj promast 70.7
Cn1c(SCC(=O)N2CCc3ccccc3C2)nnc1-c1cccs1	Lmaj promast 78.4
Cc1cccc(NC(=O)c2ccc([N+](=O)[O-])o2)c1C	Lmaj promast 97
Cc1cc2nc(-c3ccc(SCC(=O)NC(C)C)nc3)[nH]c2cc1C	none
COc1ccc(/C=N/Nc2cc(C)nc(N)n2)cc1	Lmaj promast 60.4
CC(=O)/C=C1/C(=O)Nc2ccccc21	Lmaj promast 94
